Data set [1] is described as follows: Plasma pharmacokinetics after repeated nebulized dosing. In kind it is in vivo, human. The gist of the method: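 Healthy adults aged 18–55 received 5 mg nebulized by facemask every 12 h for 5 days (10 doses), with the first dose either in the morning (schedule A) or the evening (schedule B). Serial plasma samples were assayed by LC–MS/MS after liquid–liquid extraction, using a D4-labelled internal standard (LLOQ 0.1 ng/mL; range 0.1–100 ng/mL). Tmax was timed from the end of inhalation, and values are geometric means of both schedules.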

Data set [2] in a line: RSV challenge study: safety. The format is in vivo, human. The method in brief: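 This was a randomized, single-blind, placebo-controlled study in healthy adults inoculated intranasally on day 0 and held in quarantine for 15 days. They received 5 mg or placebo by nebulizer and facemask every 12 h for 5 days. The ITT population comprised those inoculated who received at least one dose. Adverse events (counted as subjects reporting them), laboratory values, vital signs, ECG and spirometry were recorded through day 28 (±3 days).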

In data set [3] the test system is RSV-A Memphis 37b. The experiment in a line: RSV challenge study: viral load in nasal wash by RT-qPCR. The format is in vivo, human. To be noted: for AUC VL from baseline through day 12 / Reduction in AUC VL vs placebo: 5 mg BID nebulized; for AUC VL from baseline through day 12 / Peak VL / Time to nondetectability (or <1 log) of RSV RNA / VL at 2.5 d (peak at placebo) after first dose / VL slope: baseline to 24 h after first dose / VL slope: baseline to 48 h after first dose: LS mean (SD). The method in brief: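 Nasal washes collected twice daily were assayed for RSV RNA by RT-qPCR (Simplexa) and expressed as log10 PFUe/mL. ITT-I was defined as PCR-positive just before dosing, or positive on at least two later occasions. Nebulized 5 mg or placebo was given every 12 h for 5 days, starting about 12 h after detection or on day 6. Viral load AUC, peak and time to nondetectability were analysed by a mixed-effects model and t test.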
In general terms: Quantitative PCR measures a nucleic acid by following its amplification.

In data set [4] the test system is RSV-A Memphis 37b. The experiment in a line: RSV challenge study: symptom score and mucous weight. In kind it is in vivo, human. To be noted: for AUC of mucous weight from baseline through day 12 / AUC of symptom score from baseline through day 12: LS mean (SD). The method in brief: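 Volunteers with low serum neutralizing titres were challenged with RSV-A Memphis 37b. Dosing with 5 mg or placebo by nebulizer every 12 h for 5 days began about 12 h after RT-qPCR detection or on the morning of day 6, whichever came first. Symptoms were self-recorded in diaries three times daily, and mucus was weighed daily from used facial tissues. AUCs were computed and group means compared by t test in the ITT-I population.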

For data set [5], the system named is RSV. To be noted: cited from earlier work.

Several values for one entry are separate records, joined by “and”; a condition that tells them apart may be missing. Identical values can stand only once. A value given as a limit tells only on which side of the number the result lay.

A word on the AUC: it is the area under the concentration-time curve, a measure of exposure. A high value points to more exposure. Broadly, the Cmax is the highest concentration seen after dosing. The half-life is the time needed for the level to fall by half in the phase considered. On to `Cc1cnc(N2CC3(CCOCC3)C2)c(C(=O)Nc2ccc(C(=O)N3CCc4cc(C(=O)Nc5c(C)cccc5F)sc4-c4ccccc43)cc2)c1` [PC786, N-(2-fluoro-6-methylphenyl)-6-(4-(5-methyl-2-(7-oxa-2-azaspiro [3.5]nonan-2-yl)nicotinamido)benzoyl)-5,6-dihydro-4H-benzo[b]thieno[2,3-d]azepine-2-carboxamide], for which, in data set [1] (5 mg BID), the “Time at which steady state was reached” value was at most 4 days. For the same molecule, the exposure (AUC) in data set [1] (human, inhaled, 5 mg) was 11.7 ng·h/mL. The molecule also registered a Cmax in data set [1] (human, inhaled, 5 mg, Mean plasma Cmax, 5 mg BID nebulized) of 1.5 ng/mL. Moreover, in data set [1] (human, inhaled, 5 mg, t½, apparent terminal half-life, geometric mean (CV%)), the half-life is 12.1 h. Moreover, the Tmax in data set [1] (repeated 5 mg BID, median (range), after end of inhalation) is 0.542 (0.383–2.08) h. Besides, in data set [2] (ITT (n = 28), 5 mg BID), the “Conjunctivitis attributed to study drug, subjects” value is on record as 0 No. (%); the “FEV1 decreased attributed to study drug, subjects” value is listed as 0 No. (%); the “Headache attributed to study drug, events” value is given as 1 No. of Events; the “Headache attributed to study drug, subjects” value was 1 (3.6) No. (%). Moreover, in data set [2] (ITT (n = 28), 5 mg BID), the “No. of subjects with AEs attributed to study drug” value is on record as 1 (3.6) No. (%) and the “Photophobia attributed to study drug, subjects” value is 0 No. (%). Besides, the “No. of subjects with AEs (TEAEs)” value in data set [2] (ITT (n = 28), 5 mg BID, first dose to day 28) was 12 No. (%) and 12 (42.9) No. (%). The “Serious adverse events, deaths, other significant AEs” value in data set [2] (nebulized 5 mg BID for 5 days) is “no serious adverse events”. In addition, the Tolerability result in data set [2] (nebulized 5 mg BID for 5 days, healthy subjects inoculated with RSV) is recorded as “well tolerated”. Besides, in data set [3] (ITT-I (n = 22)), the “AUC VL from baseline through day 12” value is 274.1 log10 PFUe/mL × h and 274.1 (234.42) log10 PFUe/mL × h. Besides, in data set [3] (ITT-I), the “Reduction in AUC VL vs placebo” value was found to be 32.57%, the “Peak VL” value is recorded as 3.4 (1.76) log10 PFUe/mL, the “Time to nondetectability (or <1 log) of RSV RNA” value is 4.6 (3.75) d and the “VL at 2.5 d (peak at placebo) after first dose” value is given as 2.0 (1.82) log10 PFUe/mL. In data set [3] (ITT-I), the “VL slope: baseline to 24 h after first dose” value is listed as 0.8 (1.89) log10 PFUe/mL/24 h and the “VL slope: baseline to 48 h after first dose” value was 0.6 (1.52) log10 PFUe/mL/48 h. Further, the “AUC VL from baseline through day 12” value in data set [3] (ITT-IS (n = 19, post hoc)) is 325.8 (199.19) log10 PFUe/mL × h. In addition, in data set [3] (ITT-IS), the “Reduction in AUC VL vs placebo” value was 34% and 34.25%; the “Peak VL” value is 3.7 (1.30) log10 PFUe/mL; the “Time to nondetectability (or <1 log) of RSV RNA” value is given as 4.9 (4.13) d; the “VL at 2.5 d (peak at placebo) after first dose” value is 2.3 (1.66) log10 PFUe/mL. Also, in data set [3] (ITT-IS), the “VL slope: baseline to 24 h after first dose” value was 0.7 (1.50) log10 PFUe/mL/24 h and the “VL slope: baseline to 48 h after first dose” value is 0.6 (1.45) log10 PFUe/mL/48 h. Besides, in data set [4] (ITT-I), the “AUC of mucous weight from baseline through day 12” value is recorded as 11.8 (22.99) g × No. of days and the “AUC of symptom score from baseline through day 12” value is 192.3 (244.97) score × h. Moreover, the “Mean AUC of mucous weight lower than placebo” value in data set [4] (ITT-I, P = .1095) is given as 38%. In addition, the “AUC of total symptom score lower than placebo” value in data set [4] (ITT-I, not statistically significant) turned out to be 29%. In data set [4] (ITT-IS), the “AUC of mucous weight from baseline through day 12” value is on record as 12.7 (24.69) g × No. of days and the “AUC of symptom score from baseline through day 12” value is on record as 221.2 (252.05) score × h. In data set [4] (ITT-IS, P = .0126), the “Reduction of mean AUC of mucous weight vs placebo” value stood at 46%.

For the molecule `CS(=O)(=O)CCCn1c(Cn2c(=O)n(CC(F)(F)F)c3ccncc32)cc2cc(Cl)ccc21` [JNJ-53718678], the “AUC reduction of viral load in RSV challenge study” value in data set [5] was 41%–53%.

Source of the values: PMC9200148 (The Journal of Infectious Diseases, 2020).
